Where two headings read alike, the source gives them in different places. Marks after values point to notes of the source that are not given here. Blank lines part the entries; values can stand above or below the compound they belong to.
Columns and labels:
HCT116 = assay: sulfurhodamine B; assay type: cell-based; details: Homo sapiens, HCT-116, 48 h, read-out: GI50 (50% cell growth inhibition)
Outline: (§1)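 Cells were kept at 37 °C in 5% CO2 with 10% FBS and penicillin–streptomycin. MDA-MB-231 were grown in DMEM, the others in RPMI 1640. Cells were seeded at 5.0 × 10^3/well and left 24 h before serial dilutions of test compound (1.85–150 μM) for 48 h. Cells were fixed with 10% TCA, stained with 0.4% SRB and washed with 1% acetic acid. Bound dye was dissolved in 10 mM Tris (pH 10.5) and read at 510 nm. Doxorubicin served as positive control.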

MCF-7 = assay: sulfurhodamine B; assay type: cell-based; details: Homo sapiens, MCF7, 48 h, read-out: GI50 (50% cell growth inhibition)
Outline: as §1

MDA-MB-231 = assay: sulfurhodamine B; assay type: cell-based; details: Homo sapiens, MDA-MB-231, 48 h, read-out: GI50 (50% cell growth inhibition)
Outline: as §1

MCR-5 [1] = assay: MTT assay, MCR-5 normal lung cells; assay type: cell-based; details: Homo sapiens, MCR5, 72 h, read-out: GI50 (50% cell growth inhibition)
Outline: (§2)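 Cells were grown in RPMI 1640 with 10% FBS and penicillin–streptomycin at 37 °C in 5% CO2. The P-gp-overexpressing NCI-H460/R line was derived from NCI-H460 by stepwise doxorubicin (5–100 nM, 3 months). Test compound (2.5–50 μM) ran 72 h, then MTT (1 mg/mL) 4 h at 37 °C. Formazan was dissolved in DMSO and read at 540 nm. Viability was relative to untreated cells, giving GI50. At least two independent experiments were run in triplicate. Paclitaxel served as positive control.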

NCI-H460/R = assay: MTT assay, NCI-H460/R; assay type: cell-based; details: Homo sapiens, NCI-H460, 72 h, read-out: GI50 (50% cell growth inhibition)
Outline: as §2

NCI-H460 = assay: MTT assay, NCI-H460; assay type: cell-based, human; details: for GI50: Homo sapiens, NCI-H460, 72 h, read-out: GI50 (50% cell growth inhibition)
Outline: as §2

HL-60 = details: read-out: cytotoxicity class (GI50); HL-60, leukemia/lymphoma; cited from earlier work
PaCa-2 = details: read-out: cytotoxicity class (GI50); cited from earlier work
Molt-3 = details: read-out: cytotoxicity class (GI50); Molt-3, leukemia/lymphoma; cited from earlier work
MEL-1 = details: read-out: cytotoxicity class (GI50); MEL-1, leukemia/lymphoma; cited from earlier work
AGS = details: read-out: cytotoxicity class (GI50), gastric; cited from earlier work
MCR-5 [2] = details: read-out: cytotoxicity class (GI50); cited from earlier work
MV-3 = details: read-out: cytotoxicity class (GI50); cited from earlier work

GI50 (HCT116): 125 nM
GI50 (MCF-7): 160 nM
GI50 (MDA-MB-231): 72 nM
Compound: COc1cccc2c1C(=O)c1c(O)c3c(c(O)c1C2=O)C[C@@](O)(C(=O)CO)C[C@@H]3O[C@H]1C[C@H](N)[C@H](O)[C@H](C)O1 [DOX, Doxorubicin]

GI50 (NCI-H460/R): > 100000 nM
GI50 (MDA-MB-231): > 100000 nM
GI50 (NCI-H460): > 100000 nM
Compound: O=C(/C=C/c1ccc(O)c(O)c1)O[C@H](Cc1ccc(O)c(O)c1)C(=O)O [(1), rosmarinic acid]
GI50 (MCR-5 [1]): > 100000 nM

GI50 (NCI-H460/R): 117 nM
GI50 (NCI-H460): 0.6 nM
Compound: CC(=O)O[C@H]1C(=O)[C@@]2(C)[C@H]([C@H](OC(=O)c3ccccc3)[C@]3(O)C[C@H](OC(=O)[C@H](O)[C@@H](NC(=O)c4ccccc4)c4ccccc4)C(C)=C1C3(C)C)[C@]1(OC(C)=O)CO[C@@H]1C[C@@H]2O [PCX, Paclitaxel]
GI50 (MCR-5 [1]): 523 nM
Selectivity index, SI = GI50(MCR-5)/GI50(NCI-H460) (NCI-H460; MCR-5 vs NCI-H460, MTT assay): PCX 872***

Compound: CC(C)C1=C(O)C(=O)C2=C(CC[C@H]3C(C)(C)CCC[C@]23C)C1=O [R1 = H, R2 = H, R3 = OH, royleanone]
GI50 (HL-60): > 30 µM
GI50 (PaCa-2): > 30 µM
GI50 (Molt-3): 10 to 30 µM
GI50 (MEL-1): > 30 µM
GI50 (AGS): > 30 µM
GI50 (MCR-5 [2]): 10 to 30 µM
GI50 (MV-3): > 30 µM

Reference: publication PMC6648853 (ACS Omega, 2019)
